Measured values from ChEMBL document CHEMBL1158991, “Cytotoxic and antimalarial constituents of the roots of Eurycoma longifolia” (J Nat Prod, 1991).
In brackets after ≈: the same amount, converted by molar mass. One block for each compound: values may come before it.

Assays:
[1] = Cytotoxicity against human fibrosarcoma cells; type: functional; details: Fibrosarcoma cell, read-out: ED50 (the source's name)
[2] = Cytotoxicity against human melanoma cells; type: functional; details: Melanoma cell, read-out: ED50 (the source's name)
KB = test: Cytotoxicity against human KB cells; type: functional; details: read-out: ED50 (the source's name)
[3] = Cytotoxicity against human colon cancer cells; type: functional; details: Cancer cell lines, read-out: ED50 (the source's name)
Plasmodium falciparum [4] = test: Antimalarial activity against Plasmodium falciparum W2 in human erythrocytes after 24 hrs by [3H]hypoxanthine uptake; type: functional, organism-based
How it was run: (§1)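 P. falciparum (D-6 chloroquine-sensitive, W-2 chloroquine-resistant) kept in type A+ human erythrocytes, RPMI-1640 with 32 mM NaHCO3, 35 mM HEPES and 10% heat-inactivated A+ plasma, 5% O2/5% CO2/90% N2, 37°. Assay: 0.5–1.0% parasitemia, 1.0% hematocrit, triplicates over 7-5000 ng/ml, 24 h. Then 0.5 µCi [3H]-hypoxanthine added for a further 18-24 h. Uninfected-cell dpm subtracted. IC50 by linear regression.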

[5] = Cytotoxicity against human lung cancer cells; type: functional; details: Cancer cell lines, read-out: ED50 (the source's name)
Plasmodium falciparum [6] = test: Antimalarial activity against Plasmodium falciparum D6 in human erythrocytes after 24 hrs by [3H]hypoxanthine uptake; type: functional, organism-based; how it was run: as §1
P388 = test: Cytotoxicity against mouse P388 cells; type: functional; details: read-out: ED50 (the source's name)
[7] = Cytotoxicity against human KBV1 cells; type: functional; details: KB-V1, read-out: ED50 (the source's name)
[8] = Cytotoxicity against human breast cancer cells; type: functional; details: Cancer cell lines, read-out: ED50 (the source's name)

SMILES: C=C1[C@@H](O)[C@@]2(O)OC[C@]34[C@H]2[C@@]2(C)[C@H](O)C(=O)C=C(C)[C@@H]2C[C@H]3OC(=O)[C@H](O)[C@@]14O [EURYCOMANONE]
EC50 [1]: 0.2 µg/mL (≈ 0.49 µM)
EC50 [2]: 8.2 µg/mL (≈ 20.1 µM)
EC50 (KB): 1.9 µg/mL (≈ 4.65 µM)
EC50 [3]: 1.2 µg/mL (≈ 2.94 µM)
IC50 (Plasmodium falciparum [4]): 0.0481 µg/mL (≈ 0.118 µM)
EC50 [5]: 14.3 µg/mL (≈ 35 µM)
IC50 (Plasmodium falciparum [6]): 0.0477 µg/mL (≈ 0.117 µM)
EC50 (P388): > 20 µg/mL
EC50 [7]: 0.8 µg/mL (≈ 1.96 µM)
EC50 [8]: 1.1 µg/mL (≈ 2.69 µM)

SMILES: COc1ccc2c3cc[n+]([O-])c4ccc(=O)n(c2c1)c34
EC50 [1]: 4.5 µg/mL (≈ 16.9 µM)
EC50 [2]: 6.5 µg/mL (≈ 24.4 µM)
EC50 (KB): 3.8 µg/mL (≈ 14.3 µM)
EC50 [3]: 8.1 µg/mL (≈ 30.4 µM)
EC50 [5]: 5.2 µg/mL (≈ 19.5 µM)
EC50 (P388): 11.7 µg/mL (≈ 43.9 µM)
EC50 [7]: > 20 µg/mL
EC50 [8]: 6 µg/mL (≈ 22.5 µM)

IC50 (Plasmodium falciparum [4]): 2.98 µg/mL (≈ 11 µM)
IC50 (Plasmodium falciparum [6]): 3.14 µg/mL (≈ 11.6 µM)
SMILES: COc1ccc2c(c1)[nH]c1c(CCC(=O)O)nccc12

SMILES: C=C[C@H]1CN2CC[C@H]1C[C@H]2[C@H](O)c1ccnc2ccc(OC)cc12 [QUININE]
IC50 (Plasmodium falciparum [4]): 0.114 µg/mL (≈ 0.353 µM)
IC50 (Plasmodium falciparum [6]): 0.0194 µg/mL (≈ 0.0598 µM)

SMILES: C[C@@H]1CC[C@H]2[C@@H](C)C(=O)O[C@@H]3O[C@@]4(C)CC[C@@H]1[C@]32OO4 [ARTEMISININ]
IC50 (Plasmodium falciparum [4]): 0.0018 µg/mL (≈ 0.00638 µM)
IC50 (Plasmodium falciparum [6]): 0.0027 µg/mL (≈ 0.00956 µM)

SMILES: O=c1ccc2nccc3c4ccc(O)cc4n1c23
EC50 [1]: 3.5 µg/mL (≈ 14.8 µM)
EC50 [2]: 5.4 µg/mL (≈ 22.9 µM)
EC50 (KB): 2 µg/mL (≈ 8.47 µM)
EC50 [3]: 4.8 µg/mL (≈ 20.3 µM)
EC50 [5]: 3.8 µg/mL (≈ 16.1 µM)
EC50 (P388): 1.5 µg/mL (≈ 6.35 µM)
EC50 [7]: > 20 µg/mL
EC50 [8]: 2.6 µg/mL (≈ 11 µM)

SMILES: COc1ccc2c3ccnc4ccc(=O)n(c2c1)c43
EC50 (P388): 1.4 µg/mL (≈ 5.59 µM)

SMILES: O=c1ccc2c3c(cc[n+]2[O-])c2ccc(O)cc2n13
EC50 [1]: 4.9 µg/mL (≈ 19.4 µM)
EC50 [2]: 7 µg/mL (≈ 27.8 µM)
EC50 (KB): 4.8 µg/mL (≈ 19 µM)
EC50 [3]: 7.5 µg/mL (≈ 29.7 µM)
EC50 [5]: 5.1 µg/mL (≈ 20.2 µM)
EC50 (P388): 12 µg/mL (≈ 47.6 µM)
EC50 [7]: > 20 µg/mL
EC50 [8]: 3.5 µg/mL (≈ 13.9 µM)

SMILES: OC(c1cc(C(F)(F)F)nc2c(C(F)(F)F)cccc12)C1CCCCN1 (configuration not stated) [MEFLOQUINE]
IC50 (Plasmodium falciparum [6]): 0.0095 µg/mL (≈ 0.0251 µM)
